Experimental data published in ChEMBL document CHEMBL1142431, “Benzodioxoles: novel cannabinoid-1 receptor inverse agonists for the treatment of obesity” (J Med Chem, 2008).
Calls of active or inactive are those of the source. The calls are words filed in the database; no cut-off is given here.

Tests used:
[1] = Clearance in rat liver microsomes; type: ADME, Microsome; settings: liver microsomes
Summary of the method: (§1)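 Test compound at 2 µM incubated with liver microsomes (0.5 mg protein/mL) in 50 mM potassium phosphate pH 7.4 at 37 °C. Reaction started with an NADPH-generating system (glucose-6-phosphate 3.2 mM, NADP 2.6 mM, MgCl2 6.5 mM). Six samples over 30 min, quenched in methanol with internal standard, then LC-MS/MS for substrate depletion. CLint taken from the first-order decay, normalized to protein.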

Cannabinoid receptor 1 [2] = target: T1, Cannabinoid receptor 1 (Homo sapiens, UniProt P21554); assay: Activity at human CB1R expressed in HEK293 cells assessed as intracellular cAMP level; type: functional, cell-based
T1 sequence (P21554 whole entry): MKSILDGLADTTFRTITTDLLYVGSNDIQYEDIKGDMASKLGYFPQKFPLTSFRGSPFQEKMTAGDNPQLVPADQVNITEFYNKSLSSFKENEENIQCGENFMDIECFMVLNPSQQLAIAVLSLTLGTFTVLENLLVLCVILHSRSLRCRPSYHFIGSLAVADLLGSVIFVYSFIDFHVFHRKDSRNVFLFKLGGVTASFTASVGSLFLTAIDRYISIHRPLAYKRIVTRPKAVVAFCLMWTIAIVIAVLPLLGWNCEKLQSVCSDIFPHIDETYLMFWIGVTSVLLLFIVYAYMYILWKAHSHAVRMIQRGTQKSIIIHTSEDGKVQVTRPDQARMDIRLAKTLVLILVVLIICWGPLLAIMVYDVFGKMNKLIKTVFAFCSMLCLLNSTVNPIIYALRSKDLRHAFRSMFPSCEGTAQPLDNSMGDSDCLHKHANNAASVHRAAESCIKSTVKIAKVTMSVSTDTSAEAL

[3] = Clearance in human liver microsomes; type: ADME, Microsome; settings: liver microsomes; summary of the method: as §1
Cannabinoid receptor 1 [4] = target: T1, Cannabinoid receptor 1; assay: biochemical; type: cell-based, HEK293
Mus musculus [5] = assay: Reversal of CP-55940-induced hypothermia in po dosed NMRI mouse assessed as rectal temperature; type: functional; settings: read-out: ID50 (the source's name)
Summary of the method: (§2)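 Mice housed eight per group, eight per dose, habituated at least 2 h. Test compound in 0.3% Tween 80 (10 mL/kg) given 90 min before CP 55940 (0.3 mg/kg iv, same vehicle). Body temperature read 20 min before compound, just before CP 55940, and 20 min after it.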

Mus musculus [6] = assay: Reversal of CP-55940-induced hypothermia in NMRI mouse assessed as rectal temperature at 30 mg/kg, ip; type: functional; summary of the method: as §2
Mus musculus [7] = assay: Reversal of CP-55940-induced hypothermia in NMRI mouse assessed as rectal temperature at 30 mg/kg, po; type: functional, organism-based; design: dose 30 mg/kg; summary of the method: as §2
Rattus norvegicus = assay: Reduction in body fat in po dosed diet-induced obesity Sprague-Dawley rat model; type: functional, organism-based
Summary of the method: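 Sprague-Dawley rats fed HFD from 3 weeks of age for 10 weeks; high responders (body weight exceeding chow controls by >2 SD) grouped n = 9. After 3 days gavage adaptation, daily oral dosing at 5:00 p.m. for 2 weeks in 7.5% gelatine/0.62% NaCl in water, 2 mL/kg. Fat and lean mass by MRI before and at end of treatment.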

Cannabinoid receptor 2 = Cannabinoid receptor 2 (Homo sapiens, UniProt P34972); assay: Binding affinity to human CB2R
Cannabinoid receptor 2, sequence (P34972 whole entry): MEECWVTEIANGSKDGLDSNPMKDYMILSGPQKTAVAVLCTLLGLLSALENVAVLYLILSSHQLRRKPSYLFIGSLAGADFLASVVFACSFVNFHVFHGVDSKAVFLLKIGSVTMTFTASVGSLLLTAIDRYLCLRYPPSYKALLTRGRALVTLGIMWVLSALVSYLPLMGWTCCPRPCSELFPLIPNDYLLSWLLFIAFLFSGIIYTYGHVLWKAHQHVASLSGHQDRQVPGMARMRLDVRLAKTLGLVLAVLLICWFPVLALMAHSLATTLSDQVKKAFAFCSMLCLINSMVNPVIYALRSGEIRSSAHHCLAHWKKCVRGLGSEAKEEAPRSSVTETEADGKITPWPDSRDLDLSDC

Question: With O=C(c1cc2c(cc1F)OC(c1ccc(F)cc1F)(c1ccc(F)cc1F)O2)N1CCCCC1 as the compound, how does the microsomal CLint [1] read?
Answer: Its microsomal CLint is 122 µL/min/mg.

Question: What about the EC50 (Cannabinoid receptor 1 [2]) of the same compound?
Answer: The EC50 was 2 nM.

Question: What about the microsomal CLint [3] of the same compound?
Answer: The microsomal CLint was 34 µL/min/mg.

Question: And the Ki (Cannabinoid receptor 1 [4])?
Answer: Its Ki is 1 nM.

Question: Which microsomal CLint [1] does the source give for O=C(c1cc2c(cc1F)OC(c1ccc(F)cc1)(c1ccc(F)cc1)O2)N1CCCCC1 here?
Answer: Its microsomal CLint is 81 µL/min/mg.

Question: What about the EC50 (Cannabinoid receptor 1 [2]) of the same compound?
Answer: Its EC50 is 72 nM.

Question: What about the microsomal CLint [3] of the same compound?
Answer: Its microsomal CLint is 48 µL/min/mg.

Question: What about the Ki (Cannabinoid receptor 1 [4]) of the same compound?
Answer: The Ki was 7 nM.

Question: For O=C(c1cc2c(cc1F)OC(c1ccc(F)cc1F)(c1ccc(F)cc1F)O2)N1CCOCC1, which microsomal CLint [1] is on record?
Answer: Its microsomal CLint is 30 µL/min/mg.

Question: And the EC50 (Cannabinoid receptor 1 [2])?
Answer: The EC50 was 4 nM.

Question: And the microsomal CLint [3]?
Answer: Its microsomal CLint is 96 µL/min/mg.

Question: And the Ki (Cannabinoid receptor 1 [4])?
Answer: Its Ki is 7 nM.

Question: What about the ED50 (Mus musculus [5]) of the same compound?
Answer: The ED50 was 8 mg/kg.

Question: What does the source list for O=S(=O)(c1cc2c(cc1F)OC(c1ccc(F)cc1F)(c1ccc(F)cc1F)O2)N1CCOCC1?
Answer: microsomal CLint [1]: 149 µL/min/mg; Activity (Mus musculus [6]): inactive; EC50 (Cannabinoid receptor 1 [2]): 11 nM; Activity (Mus musculus [7]): inactive; microsomal CLint [3]: 102 µL/min/mg; Ki (Cannabinoid receptor 1 [4]): 25 nM

Question: For O=C(c1cc2c(cc1F)OC(c1ccc(F)cc1)(c1ccc(F)cc1)O2)N1CCOCC1, which Ki (Cannabinoid receptor 1 [4]) is on record?
Answer: Its Ki is 18 nM.

Question: For Fc1ccc(C2(c3ccc(F)cc3)Oc3cc(F)c(CN4CCOCC4)cc3O2)cc1, which Ki (Cannabinoid receptor 1 [4]) is on record?
Answer: The Ki was greater than 1000 nM.

Question: With O=C(c1cc2c(cc1F)OC(c1ccc(F)cc1F)(c1ccc(F)cc1F)O2)N1CCC(F)(F)CC1 as the compound, how does the microsomal CLint [1] read?
Answer: Its microsomal CLint is 5 µL/min/mg.

Question: What about the EC50 (Cannabinoid receptor 1 [2]) of the same compound?
Answer: Its EC50 is 2 nM.

Question: What about the microsomal CLint [3] of the same compound?
Answer: The microsomal CLint was 17 µL/min/mg.

Question: And the Ki (Cannabinoid receptor 1 [4])?
Answer: Its Ki is 6 nM.

Question: What does the source list for O=C(c1cc2c(cc1F)OC(c1ccccc1)(c1ccccc1)O2)N1CCOCC1?
Answer: microsomal CLint [1]: 272 µL/min/mg; EC50 (Cannabinoid receptor 1 [2]): 26 nM; microsomal CLint [3]: 33 µL/min/mg; Ki (Cannabinoid receptor 1 [4]): 15 nM

Question: Which Activity (Rattus norvegicus) does the source give for Cc1c(C(=O)NN2CCCCC2)nn(-c2ccc(Cl)cc2Cl)c1-c1ccc(Cl)cc1 here?
Answer: Its Activity is “Active”.

Question: With O=C(c1cc2c(cc1F)O[C@@](c1ccc(F)cc1)(c1ccc(Cl)cc1Cl)O2)N1CCOCC1 as the compound, how does the Ki (Cannabinoid receptor 1 [4]) read?
Answer: The Ki was 35 nM.

Question: For O=C(c1cc2c(cc1F)OC(c1ccccc1F)(c1ccc(Cl)cc1Cl)O2)N1CCOCC1 (stereo unspecified), which microsomal CLint [1] is on record?
Answer: The microsomal CLint was 123 µL/min/mg.

Question: What about the EC50 (Cannabinoid receptor 1 [2]) of the same compound?
Answer: The EC50 was 2 nM.

Question: And the microsomal CLint [3]?
Answer: The microsomal CLint was 21 µL/min/mg.

Question: What about the Ki (Cannabinoid receptor 1 [4]) of the same compound?
Answer: The Ki was 4 nM.

Question: What about the ED50 (Mus musculus [5]) of the same compound?
Answer: The ED50 was 6 mg/kg.

Question: With O=S(=O)(c1ccc2c(c1)OC(c1ccccc1)(c1ccccc1)O2)N1CC=C(c2ccc(F)cc2)CC1 as the compound, how does the Activity (Mus musculus [6]) read?
Answer: Its Activity is “inactive”.

Question: And the Ki (Cannabinoid receptor 1 [4])?
Answer: The Ki was 13 nM.

Question: What about the Ki (Cannabinoid receptor 2) of the same compound?
Answer: Its Ki is greater than 10000 nM.

Question: With Cc1cc2c(cc1C(=O)N1CCOCC1)OC(c1ccccc1)(c1ccccc1)O2 as the compound, how does the Ki (Cannabinoid receptor 1 [4]) read?
Answer: Its Ki is 509 nM.

Question: What does the source list for O=C(c1cc2c(cc1Cl)OC(c1ccccc1)(c1ccccc1)O2)N1CCOCC1?
Answer: microsomal CLint [1]: 388 µL/min/mg; microsomal CLint [3]: 44 µL/min/mg; Ki (Cannabinoid receptor 1 [4]): 216 nM

Question: For CCCCCn1cc(C(=O)c2ccc3ccccc3c2)c2ccc(S(C)(=O)=O)cc21, which Ki (Cannabinoid receptor 1 [4]) is on record?
Answer: Its Ki is 110 nM.

Question: Which microsomal CLint [1] does the source give for O=S(=O)(c1cc2c(cc1F)OC(c1ccc(F)cc1F)(c1ccc(F)cc1F)O2)N1CCC(F)(F)CC1 here?
Answer: Its microsomal CLint is 287 µL/min/mg.

Question: What about the Activity (Mus musculus [6]) of the same compound?
Answer: The Activity was “inactive”.

Question: What about the EC50 (Cannabinoid receptor 1 [2]) of the same compound?
Answer: The EC50 was 3 nM.

Question: And the Activity (Mus musculus [7])?
Answer: The Activity was “inactive”.

Question: What about the microsomal CLint [3] of the same compound?
Answer: The microsomal CLint was 271 µL/min/mg.

Question: What about the Ki (Cannabinoid receptor 1 [4]) of the same compound?
Answer: Its Ki is 3 nM.

Question: Which microsomal CLint [1] does the source give for O=S(=O)(c1cc2c(cc1F)OC(c1ccc(F)cc1)(c1ccc(Cl)cc1Cl)O2)N1CCOCC1 (stereo unspecified) here?
Answer: Its microsomal CLint is 53 µL/min/mg.

Question: What about the EC50 (Cannabinoid receptor 1 [2]) of the same compound?
Answer: Its EC50 is 3 nM.

Question: And the microsomal CLint [3]?
Answer: The microsomal CLint was 20 µL/min/mg.

Question: What about the Ki (Cannabinoid receptor 1 [4]) of the same compound?
Answer: The Ki was 9 nM.

Question: What about the ED50 (Mus musculus [5]) of the same compound?
Answer: The ED50 was 16 mg/kg.

Question: For COc1ccc(C2(c3ccc(Cl)cc3Cl)Oc3cc(F)c(C(=O)N4CCCCC4)cc3O2)cc1 (stereo unspecified), which microsomal CLint [1] is on record?
Answer: The microsomal CLint was 88 µL/min/mg.

Question: What about the EC50 (Cannabinoid receptor 1 [2]) of the same compound?
Answer: The EC50 was 5 nM.

Question: And the microsomal CLint [3]?
Answer: The microsomal CLint was 34 µL/min/mg.

Question: What about the Ki (Cannabinoid receptor 1 [4]) of the same compound?
Answer: Its Ki is 2 nM.

Question: What about the ED50 (Mus musculus [5]) of the same compound?
Answer: Its ED50 is 8 mg/kg.

Question: With O=C(c1ccc2c(c1)OC(c1ccc(F)cc1)(c1ccc(Cl)cc1Cl)O2)N1CCOCC1 (stereo unspecified) as the compound, how does the microsomal CLint [1] read?
Answer: The microsomal CLint was 4 µL/min/mg.

Question: What about the EC50 (Cannabinoid receptor 1 [2]) of the same compound?
Answer: Its EC50 is 156 nM.

Question: And the microsomal CLint [3]?
Answer: Its microsomal CLint is 19 µL/min/mg.

Question: What about the Ki (Cannabinoid receptor 1 [4]) of the same compound?
Answer: Its Ki is 30 nM.

Question: What does the source list for O=C(c1cc2c(cc1F)OC(c1ccc(F)cc1)(c1ccc(Cl)cc1Cl)O2)N1CCOCC1 (stereo unspecified)?
Answer: microsomal CLint [1]: 22 µL/min/mg; EC50 (Cannabinoid receptor 1 [2]): 11 nM; microsomal CLint [3]: 10 µL/min/mg; Ki (Cannabinoid receptor 1 [4]): 4 nM; ED50 (Mus musculus [5]): 5 mg/kg

Question: Which results are given for O=C(c1ccc2c(c1)OC(c1ccccc1)(c1ccccc1)O2)N1CCCCC1?
Answer: microsomal CLint [1]: 673 µL/min/mg; Activity (Mus musculus [6]): inactive; microsomal CLint [3]: 53 µL/min/mg; Ki (Cannabinoid receptor 1 [4]): 28 nM

Question: Which microsomal CLint [1] does the source give for O=C(c1cc2c(cc1F)OC(c1ccc(F)cc1)(c1ccc(Cl)cc1Cl)O2)N1CCCCC1 (stereo unspecified) here?
Answer: The microsomal CLint was 89 µL/min/mg.

Question: What about the EC50 (Cannabinoid receptor 1 [2]) of the same compound?
Answer: Its EC50 is 5 nM.

Question: And the microsomal CLint [3]?
Answer: The microsomal CLint was 31 µL/min/mg.

Question: What about the Ki (Cannabinoid receptor 1 [4]) of the same compound?
Answer: Its Ki is 4 nM.

Question: What does the source list for O=S(=O)(c1ccc2c(c1)OC(c1ccccc1)(c1ccccc1)O2)N1CCCCC1?
Answer: microsomal CLint [1]: 549 µL/min/mg; Activity (Mus musculus [6]): inactive; microsomal CLint [3]: 137 µL/min/mg; Ki (Cannabinoid receptor 1 [4]): 38 nM

Question: With O=C(CC(c1ccccc1)c1ccccc1)N1CC=C(c2ccc(Cl)cc2)CC1 as the compound, how does the Ki (Cannabinoid receptor 1 [4]) read?
Answer: Its Ki is 1500 nM.

Question: With O=C(c1cc2c(cc1F)OC(c1ccccc1)(c1ccccc1)O2)N1CCCCC1 as the compound, how does the microsomal CLint [1] read?
Answer: The microsomal CLint was 486 µL/min/mg.

Question: What about the EC50 (Cannabinoid receptor 1 [2]) of the same compound?
Answer: Its EC50 is 1.2 nM.

Question: What about the microsomal CLint [3] of the same compound?
Answer: The microsomal CLint was 50 µL/min/mg.

Question: And the Ki (Cannabinoid receptor 1 [4])?
Answer: Its Ki is 11 nM.

Question: Which Ki (Cannabinoid receptor 1 [4]) does the source give for O=C(c1cc2c(cn1)OC(c1ccccc1)(c1ccccc1)O2)N1CCCCC1 here?
Answer: The Ki was 13 nM.

Question: Which Ki (Cannabinoid receptor 1 [4]) does the source give for N#Cc1cc2c(cc1C(=O)N1CCOCC1)OC(c1ccccc1)(c1ccccc1)O2 here?
Answer: The Ki was 277 nM.

Question: With O=C(c1cc2c(cc1Br)OC(c1ccccc1)(c1ccccc1)O2)N1CCOCC1 as the compound, how does the Ki (Cannabinoid receptor 1 [4]) read?
Answer: The Ki was 873 nM.

Question: For O=C(c1ccc2c(c1)OC(c1ccccc1)(c1ccccc1)O2)N1CCOCC1, which EC50 (Cannabinoid receptor 1 [2]) is on record?
Answer: The EC50 was 784 nM.

Question: And the Ki (Cannabinoid receptor 1 [4])?
Answer: The Ki was 50 nM.
